“And” between values parts separate entries of the source, which are not always exact repeats. Equal entries are not always repeated.
Experiments:
[1] = Compound was evaluated for the toxicity in mice; assay type: organism-based; settings: mouse, in vivo
Mus musculus [2] = assay: Compound was evaluated for the percent reduction of carrageenan induced edema in mice at dose of 30 mg/kg; assay type: functional
Mus musculus [3] = assay: Compound was evaluated for the percent reduction of carrageenan induced edema in mice at dose of 50 mg/kg; assay type: functional
Mus musculus [4] = assay: Compound was evaluated for the percent reduction of carrageenan induced edema in mice at dose of 40 mg/kg; assay type: functional
Mus musculus [5] = assay: Compound was evaluated for the percent reduction of carrageenan induced edema in mice at dose of 150 mg/kg; assay type: functional
Mus musculus [6] = assay: Compound was evaluated for the percent reduction of carrageenan induced edema in mice at dose of 75 mg/kg; assay type: functional
Mus musculus [7] = assay: Compound was evaluated for the percent reduction of carrageenan induced edema in mice at dose of 200 mg/kg; assay type: functional
Mus musculus [8] = assay: Compound was evaluated for the percent reduction of carrageenan induced edema in mice at dose of 25 mg/kg; assay type: functional
Mus musculus [9] = assay: Compound was evaluated for the percent reduction of carrageenan induced edema in mice at dose of 10 mg/kg; assay type: functional
Mus musculus [10] = assay: Compound was evaluated for the percent reduction of carrageenan induced edema in mice at dose of 3 mg/kg; assay type: functional
Rattus norvegicus [11] = assay: Compound was evaluated in the developed adjuvant arthritis assay at a dose of 10 mg/kg for the percent reduction of carrageenan induced edema (LHF) on 21st day; assay type: functional
Procedure, shortened: (§1)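 Rats received 0.1 mL heat-killed Mycobacterium tuberculosis suspension (3.5 mg/mL) into the left hind footpad on day 1. On day 20, animals with developed arthritis (all four paws swollen, tail and ears involved) were used. Oral gavage in 0.25% methylcellulose (0.005 mL/g) on days 20 and 22. Hind paw volumes were recorded daily on days 20–23. Mean group volume is expressed as percent change from day 20.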

Rattus norvegicus [12] = assay: Compound was evaluated in the developed adjuvant arthritis assay at a dose of 10 mg/kg for the percent reduction of carrageenan induced edema (LHF) on 22nd day; assay type: functional; procedure, shortened: as §1
Rattus norvegicus [13] = assay: Compound was evaluated in the developed adjuvant arthritis assay at a dose of 10 mg/kg for the percent reduction of carrageenan induced edema (LHF) on 23rd day; assay type: functional; procedure, shortened: as §1
Mus musculus [14] = assay: Percent analgesia in phenylquinone writhing assay at 10 mg/kg; assay type: functional
Procedure, shortened: (§2)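 Groups of 10 male mice were dosed orally with compound dissolved or suspended in 0.25% methylcellulose (0.25 mL per mouse). After the designated interval they were challenged ip with 0.25 mL of 0.02% phenylquinone in aqueous ethanol (95:5). Read-out is the percentage of mice protected from writhing.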

Mus musculus [15] = assay: Percent analgesia in phenylquinone writhing assay at 100 mg/kg; assay type: functional; procedure, shortened: as §2
Mus musculus [16] = assay: Percent analgesia in phenylquinone writhing assay at 30 mg/kg; assay type: functional; procedure, shortened: as §2
Mus musculus [17] = species: Mus musculus; assay: Dose giving one-half of average maximal [40%] response in carrageenan assay; assay type: functional
Mus musculus [18] = species: Mus musculus; assay: Dose giving one-half of average maximal [40%] response in phenylquinone writhing assay; assay type: functional
Mus musculus [19] = assay: Compound was evaluated for the percent reduction of carrageenan induced edema in mice at dose of 100 mg/kg; assay type: functional
Mus musculus [20] = species: Mus musculus; assay: Neurotoxic dose that causes minimal recognizable neurotoxicity in 50% of animals tested; assay type: functional
Procedure, shortened: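 Mice dosed orally or intraperitoneally; neurotoxicity scored on five end points, including a positional sense test in which a hind leg lowered over a table edge should be quickly lifted back to a normal position. NTD50 is the dose giving minimal recognizable neurotoxicity in 50% of animals tested.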

Rattus norvegicus [21] = assay: Compound was evaluated in the developed adjuvant arthritis assay at a dose of 100 mg/kg for the percent reduction of carrageenan induced edema (LHF) on 21st day; assay type: functional; procedure, shortened: as §1
Rattus norvegicus [22] = assay: Compound was evaluated in the developed adjuvant arthritis assay at a dose of 100 mg/kg for the percent reduction of carrageenan induced edema (LHF) on 22nd day; assay type: functional; procedure, shortened: as §1
Rattus norvegicus [23] = assay: Compound was evaluated in the developed adjuvant arthritis assay at a dose of 100 mg/kg for the percent reduction of carrageenan induced edema (LHF) on 23rd day; assay type: functional; procedure, shortened: as §1
Rattus norvegicus [24] = assay: Compound was evaluated in the developed adjuvant arthritis assay at a dose of 30 mg/kg for the percent reduction of carrageenan induced edema (LHF) on 21st day; assay type: functional; procedure, shortened: as §1
Rattus norvegicus [25] = assay: Compound was evaluated in the developed adjuvant arthritis assay at a dose of 30 mg/kg for the percent reduction of carrageenan induced edema (LHF) on 22nd day; assay type: functional; procedure, shortened: as §1
Rattus norvegicus [26] = assay: Compound was evaluated in the developed adjuvant arthritis assay at a dose of 30 mg/kg for the percent reduction of carrageenan induced edema (LHF) on 23rd day; assay type: functional; procedure, shortened: as §1
Rattus norvegicus [27] = assay: Compound was evaluated in the developed adjuvant arthritis assay at a dose of 300 mg/kg for the percent reduction of carrageenan induced edema (LHF) on 21st day; assay type: functional; procedure, shortened: as §1
Rattus norvegicus [28] = assay: Compound was evaluated in the developed adjuvant arthritis assay at a dose of 300 mg/kg for the percent reduction of carrageenan induced edema (LHF) on 22nd day; assay type: functional; procedure, shortened: as §1
Rattus norvegicus [29] = assay: Compound was evaluated in the developed adjuvant arthritis assay at a dose of 300 mg/kg for the percent reduction of carrageenan induced edema (LHF) on 23rd day; assay type: functional; procedure, shortened: as §1
Rattus norvegicus [30] = species: Rattus norvegicus; assay: Ulcerogenic dose that produced gastric lesions, ulcers and/or hemorrhage in 50% of the animals tested; assay type: functional, Stomach
Procedure, shortened: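 Ten male Sprague–Dawley rats (ca. 160 g) were fasted 24 h with water available, then dosed po with compound or vehicle. At 4 h they were killed with CO2, and stomachs were opened along the greater curvature. A nonbiased observer scored ulcers, pitting or hemorrhagic spots. UD50 (lesions in 50% of animals) was determined by Litchfield–Wilcoxon.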

[31] = Lethal dose evaluated in NPP assay; assay type: toxicity, organism-based; settings: mouse, in vivo

## CC1=C(C(=O)Nc2c(Br)cccc2Br)SC2=NCCN21
[1]
  LD50: 40 mg/kg
Mus musculus [2]
  Reduction: 0%

## CCOC(=O)C1=C(C)N2CCN=C2S1
[1]
  LD50: 180 mg/kg
Mus musculus [3]
  Reduction: 2%

## Cc1cc(C)c(NC(=O)C2=C(c3ccccc3)N3CCN=C3S2)c(C)c1
[1]
  LD50: 80 mg/kg
Mus musculus [3]
  Reduction: 23%

## CC1(C)CN2C(c3ccccc3)=CSC2=N1
[1]
  LD50: 60 mg/kg
Mus musculus [4]
  Reduction: 0%

## CCOC(=O)Cc1ccc(C2=CSC3=NCCN23)cc1
[1]
  LD50: 180 mg/kg
Mus musculus [5]
  Reduction: 0%

## CC1=C(C(=O)Nc2ccccc2F)SC2=NCCN21
[1]
  LD50: 100 mg/kg
Mus musculus [6]
  Reduction: 15%

## CS(=O)(=O)CC1=CSC2=NCCN12
Mus musculus [7]
  Reduction: 11%

## CC1=C(C(=O)Nc2c(Cl)cccc2Cl)SC2=NCCN21
[1]
  LD50: 60 mg/kg

## OC1(C(F)(F)F)CSC2=NC3CCCCC3N21 (configuration not stated)
Mus musculus [7]
  Reduction: 18%

## CC1(C)SC2=NC3CCCCC3N2C1(O)c1ccccc1 (configuration not stated)
Mus musculus [7]; 200 mg/kg
  Reduction: 15% and 30%

## c1ccc(C2=C(c3ccccc3)N3CCN=C3S2)cc1
[1]
  LD50: 40 mg/kg
Mus musculus [8]
  Reduction: 14%

## CC1=C(C(=O)Nc2cccc(C(F)(F)F)c2)SC2=NCCN21
[1]
  LD50: 240 mg/kg
Mus musculus [7]
  Reduction: 36%

## CC1(O)CSC2=NC3CCCCC3N21 (configuration not stated)
Mus musculus [9]
  Reduction: 15%
Mus musculus [8]
  Reduction: 7%
Mus musculus [2]
  Reduction: 7%
Mus musculus [10]
  Reduction: 10%
Mus musculus [3]
  Reduction: 45%
Rattus norvegicus [11]
  Reduction: 3%
Rattus norvegicus [12]
  Reduction: 2%
Rattus norvegicus [13]
  Reduction: 11%

## CS(=O)(=O)C1=C(c2ccccc2)N2CCN=C2S1
Mus musculus [14]
  Analgesia: 10%
Mus musculus [15]
  Analgesia: 90%
Mus musculus [16]
  Analgesia: 60%
Mus musculus [17]
  ED50: 30 mg/kg
Mus musculus [18]
  ED50: 30 mg/kg
[1]
  LD50: > 300 mg/kg
Mus musculus [9]
  Reduction: 33%
Mus musculus [7]
  Reduction: 43%
Mus musculus [19]
  Reduction: 30%
Mus musculus [20]
  NTD50: 690 mg/kg
Mus musculus [2]
  Reduction: 26%
Mus musculus [10]
  Reduction: 15%
Rattus norvegicus [21]
  Reduction: 11%
Rattus norvegicus [22]
  Reduction: 26%
Rattus norvegicus [23]
  Reduction: 16%
Rattus norvegicus [24]
  Reduction: 10%
Rattus norvegicus [25]
  Reduction: 15%
Rattus norvegicus [26]
  Reduction: 7%
Rattus norvegicus [27]
  Reduction: 10%
Rattus norvegicus [28]
  Reduction: 19%
Rattus norvegicus [29]
  Reduction: 17%
Rattus norvegicus [30]
  UD50: >100 mg/kg
[31]
  LD50: > 1000 mg/kg

## CC1(C)CN2C(CS(=O)(=O)c3ccccc3)=CSC2=N1
Mus musculus [7]
  Reduction: 5%
